Laboratory results from ChEMBL document CHEMBL1255332, “Isobolographic analysis of pharmacodynamic interactions between antifungal agents and ciprofloxacin against Candida albicans and Aspergillus fumigatus” (Antimicrob Agents Chemother, 2008).
≈ marks a conversion by molar mass, not a printed value.

Assays:
Assay type in all cases: functional, organism-based
[1] = tested on: Aspergillus fumigatus; experiment: Antifungal activity against Aspergillus fumigatus AF2025 spectrophotometry
How it was run: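 Conidia from 5–7-day Sabouraud agar cultures were adjusted to 80–82% transmittance at 530 nm, giving a final 0.4 × 10^4 to 5 × 10^4 CFU/ml in RPMI 1640 buffered at pH 7 with 0.165 M MOPS. They were tested in a checkerboard alone or with ciprofloxacin for 24 h at 37°C. A405 was converted to % of drug-free growth after background subtraction, an Emax model was fitted, and each test was run in triplicate.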

[2] = tested on: Candida albicans; experiment: Antifungal activity against Candida albicans CA362 by spectrophotometry
How it was run: (§1)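 Clinical C. albicans blastoconidia came from 1- to 2-day Sabouraud cultures, with a final inoculum of 5 × 10^2 to 2.5 × 10^3 CFU/ml in RPMI 1640 buffered to pH 7 with 0.165 M MOPS. Incubation was 37°C for 24 h. A405 was corrected against a conidium-free plate and expressed as % of drug-free control, and an Emax model was fitted for EC50. Three replicates.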

[3] = tested on: Candida albicans; experiment: Antifungal activity against Candida albicans CA5685 by spectrophotometry; how it was run: as §1
[4] = tested on: Aspergillus fumigatus; experiment: Antifungal activity against Aspergillus fumigatus AF2350 by spectrophotometry
How it was run: (§2)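 Clinical A. fumigatus conidia were harvested from 5- to 7-day Sabouraud cultures, with a final inoculum of 0.4 × 10^4 to 5 × 10^4 CFU/ml in RPMI 1640 (0.165 M MOPS, pH 7). Incubation was 37°C for 24 h. Growth at 405 nm, background-subtracted, was expressed as % of drug-free control, and an Emax model was fitted to give EC50. Three replicates.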

[5] = tested on: Candida albicans; experiment: Antifungal activity against Candida albicans CA8621 by spectrophotometry; how it was run: as §1
[6] = tested on: Aspergillus fumigatus; experiment: Antifungal activity against Aspergillus fumigatus AF4215 spectrophotometry; how it was run: as §2

SMILES: C[C@@H]1[C@H](O)[C@@H](C)/C=C/C=C/C=C/C=C/C=C/C=C/C=C/[C@H](O[C@@H]2O[C@H](C)[C@@H](O)[C@H](N)[C@@H]2O)C[C@@H]2O[C@](O)(C[C@@H](O)C[C@@H](O)[C@H](O)CC[C@@H](O)C[C@@H](O)CC(=O)O[C@H]1C)C[C@H](O)[C@H]2C(=O)O [AMPHOTERICIN B]
- EC50 [1]: 0.5 µg/mL (≈ 0.541 µM)
- MIC [1]: 0.5 µg/mL (≈ 0.541 µM)
- EC50 [2]: 0.25 µg/mL (≈ 0.271 µM)
- MIC [2]: 0.125 µg/mL (≈ 0.135 µM)

SMILES: CC[C@H](C)C[C@H](C)CCCCCCCCC(=O)N[C@H]1C[C@@H](O)[C@@H](NCCN)NC(=O)[C@@H]2[C@@H](O)CCN2C(=O)[C@H]([C@H](O)CCN)NC(=O)[C@H]([C@H](O)[C@@H](O)c2ccc(O)cc2)NC(=O)[C@@H]2C[C@@H](O)CN2C(=O)[C@H]([C@@H](C)O)NC1=O [CASPOFUNGIN]
- EC50 [3]: 0.59 µg/mL (≈ 0.54 µM)
- MIC [3]: 1 µg/mL (≈ 0.915 µM)
- EC50 [4]: 28.8 µg/mL (≈ 26.3 µM)
- MIC [4]: 128 µg/mL (≈ 117 µM)

SMILES: OC(Cn1cncn1)(Cn1cncn1)c1ccc(F)cc1F [FLUCONAZOLE]
- EC50 [5]: 0.09 µg/mL (≈ 0.294 µM)
- MIC [5]: 0.125 µg/mL (≈ 0.408 µM)
- EC50 [6]: 0.18 µg/mL (≈ 0.588 µM)
- MIC [6]: 0.5 µg/mL (≈ 1.63 µM)
